According to ChEMBL document CHEMBL1152649, “Synthesis, cytotoxicity and human telomerase inhibition activities of a series of 1,2-heteroannelated anthraquinones and anthra[1,2-d]imidazole-6,11-dione homologues” (2009):

Key:
MDA-MB-231 = assay: Growth inhibition of human MDA-MB-231 cells; type: functional
Summary of the method: (§1)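 NCI 60 cancer cell line screen run per the Developmental Therapeutics Program protocol. Dose–response curves were plotted against log10 drug concentration for each cell line within its subpanel, and mean graph midpoint values were calculated.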

[1] = Growth inhibition of human Hs 578T cells; type: functional; summary of the method: as §1
[2] = Cytotoxicity against human H1299 cells at 1 uM after 48 hrs by MTT assay; type: functional; conditions: NCI-H1299, 48 h
Summary of the method: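 H1299 non-small cell lung cancer cells were grown in RPMI 1640 with 10% FBS, penicillin and streptomycin at 37 °C under 5% CO2. About 2 × 10³ cells per well were seeded and left 24 h. Compounds were dissolved fresh in DMSO, diluted into complete medium and applied for 48 h. MTT was then added for 4 h at 37 °C, followed by lysis buffer (20% SDS, 50% DMF) for 16 h, and absorbance was read at 550 nm.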

A549 = assay: Antiproliferative activity against human A549 cells assessed as cell growth at 10 uM; type: functional; conditions: read-out: Activity
Summary of the method: (§2)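 NCI 60 cell line panel, single-dose screen (10^-5 M) run by the developmental therapeutics program protocol. Results are given as growth percent of treated cells relative to untreated control cells for each line.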

[3] = Antiproliferative activity against human Hs 578T cells assessed as cell growth at 10 uM; type: functional; conditions: read-out: Activity; summary of the method: as §2
MDA-MB-468 = assay: Antiproliferative activity against human MDA-MB-468 cells assessed as cell growth at 10 uM; type: functional; conditions: read-out: Activity; summary of the method: as §2
OVCAR-3 [4] = assay: Antiproliferative activity against human OVCAR-3 cells assessed as cell growth at 10 uM; type: functional; conditions: read-out: Activity; summary of the method: as §2
OVCAR-4 = assay: Antiproliferative activity against human OVCAR4 cells assessed as cell growth at 10 uM; type: functional; conditions: read-out: Activity; summary of the method: as §2
786-0 = assay: Antiproliferative activity against human 786-0 cells assessed as cell growth at 10 uM; type: functional; conditions: read-out: Activity; summary of the method: as §2
A498 = assay: Antiproliferative activity against human A498 cells assessed as cell growth at 10 uM; type: functional; conditions: read-out: Activity; summary of the method: as §2
RXF 393 = assay: Antiproliferative activity against human RXF393 cells assessed as cell growth at 10 uM; type: functional; conditions: read-out: Activity; summary of the method: as §2
TK-10 = assay: Antiproliferative activity against human TK10 cells assessed as cell growth at 10 uM; type: functional; conditions: read-out: Activity
Summary of the method: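 NCI 60 cell line panel, single dose (10^-5 M), run per the Developmental Therapeutics Program protocol (one dose mean graph). Each result is the growth percentage of treated cells relative to untreated control cells.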

M14 = assay: Antiproliferative activity against human M14 cells assessed as cell growth at 10 uM; type: functional; conditions: read-out: Activity; summary of the method: as §2
Malme-3M = assay: Antiproliferative activity against human MALME-3M cells assessed as cell growth at 10 uM; type: functional; conditions: read-out: Activity; summary of the method: as §2
SK-MEL-28 [5] = assay: Antiproliferative activity against human SK-MEL-28 cells assessed as cell growth at 10 uM; type: functional; conditions: read-out: Activity; summary of the method: as §2
SNB-19 = assay: Antiproliferative activity against human SNB19 cells assessed as cell growth at 10 uM; type: functional; conditions: read-out: Activity; summary of the method: as §2
HL-60(TB) = assay: Growth inhibition of human HL-60(TB) cells; type: functional
Summary of the method: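 NCI 60-cell-line panel run under the Developmental Therapeutics Program protocol. Dose-response curves are plotted against log10 drug concentration for each cell line within its subpanel, and GI50 is read from these curves.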

MOLT-4 = assay: Growth inhibition of human MOLT4 cells; type: functional; summary of the method: as §1
HOP-92 = assay: Growth inhibition of human HOP92 cells; type: functional; summary of the method: as §1
NCI-H226 = assay: Growth inhibition of human NCI-H226 cells; type: functional; summary of the method: as §1
NCI-H23 = assay: Growth inhibition of human NCI-H23 cells; type: functional; summary of the method: as §1
COLO 205 = assay: Growth inhibition of human COLO205 cells; type: functional; summary of the method: as §1
HCC 2998 = assay: Growth inhibition of human HCC2998 cells; type: functional; summary of the method: as §1
HCT-15 [6] = assay: Growth inhibition of human HCT15 cells; type: functional; summary of the method: as §1
KM12 [7] = assay: Growth inhibition of human KM12 cells; type: functional; summary of the method: as §1
SF-268 = assay: Growth inhibition of human SF268 cells; type: functional
Summary of the method: (§3)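 Assayed in the NCI 60 human cancer cell line panel under the Developmental Therapeutics Program protocol. For each line, dose–response curves were plotted against log10 drug concentration. In the one-dose screen at 10^-5 M, growth was given as percent of untreated control cells, and mean graph midpoint values were averaged.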

LOX IMVI = assay: Growth inhibition of human LOXIMVI cells; type: functional; summary of the method: as §1
SK-MEL-28 [8] = assay: Growth inhibition of human SK-MEL-28 cells; type: functional; summary of the method: as §3
OVCAR-3 [9] = assay: Growth inhibition of human OVCAR-3 cells; type: functional; summary of the method: as §1
OVCAR-8 = assay: Growth inhibition of human OVCAR8 cells; type: functional; summary of the method: as §1
SK-OV-3 = assay: Growth inhibition of human SKOV3 cells; type: functional; summary of the method: as §3
ACHN = assay: Growth inhibition of human ACHN cells; type: functional; summary of the method: as §1
UO-31 = assay: Growth inhibition of human UO31 cells; type: functional; summary of the method: as §3
PC-3 [10] = assay: Growth inhibition of human PC3 cells; type: functional; summary of the method: as §3
HCT-15 [11] = assay: Antiproliferative activity against human HCT15 cells assessed as cell growth at 10 uM; type: functional; conditions: read-out: Activity; summary of the method: as §2
KM12 [12] = assay: Antiproliferative activity against human KM12 cells assessed as cell growth at 10 uM; type: functional; conditions: read-out: Activity; summary of the method: as §2
[13] = target: Telomerase reverse transcriptase (Homo sapiens) (UniProt O14746); assay: Inhibition of TERT in human H1299 cells assessed as residual transcriptional activity at 100 uM after 24 hrs by SEAP reporter gene assay; values are per cent of control
CCRF-CEM = assay: Antiproliferative activity against human CCRF-CEM cells assessed as cell growth at 10 uM; type: functional; conditions: read-out: Activity; summary of the method: as §2
PC-3 [14] = assay: Antiproliferative activity against human PC3 cells assessed as cell growth at 10 uM; type: functional; conditions: read-out: Activity; summary of the method: as §2
[15] = read-out: LC50 (the source's name)

Telomerase reverse transcriptase (Homo sapiens), sequence (O14746 whole entry): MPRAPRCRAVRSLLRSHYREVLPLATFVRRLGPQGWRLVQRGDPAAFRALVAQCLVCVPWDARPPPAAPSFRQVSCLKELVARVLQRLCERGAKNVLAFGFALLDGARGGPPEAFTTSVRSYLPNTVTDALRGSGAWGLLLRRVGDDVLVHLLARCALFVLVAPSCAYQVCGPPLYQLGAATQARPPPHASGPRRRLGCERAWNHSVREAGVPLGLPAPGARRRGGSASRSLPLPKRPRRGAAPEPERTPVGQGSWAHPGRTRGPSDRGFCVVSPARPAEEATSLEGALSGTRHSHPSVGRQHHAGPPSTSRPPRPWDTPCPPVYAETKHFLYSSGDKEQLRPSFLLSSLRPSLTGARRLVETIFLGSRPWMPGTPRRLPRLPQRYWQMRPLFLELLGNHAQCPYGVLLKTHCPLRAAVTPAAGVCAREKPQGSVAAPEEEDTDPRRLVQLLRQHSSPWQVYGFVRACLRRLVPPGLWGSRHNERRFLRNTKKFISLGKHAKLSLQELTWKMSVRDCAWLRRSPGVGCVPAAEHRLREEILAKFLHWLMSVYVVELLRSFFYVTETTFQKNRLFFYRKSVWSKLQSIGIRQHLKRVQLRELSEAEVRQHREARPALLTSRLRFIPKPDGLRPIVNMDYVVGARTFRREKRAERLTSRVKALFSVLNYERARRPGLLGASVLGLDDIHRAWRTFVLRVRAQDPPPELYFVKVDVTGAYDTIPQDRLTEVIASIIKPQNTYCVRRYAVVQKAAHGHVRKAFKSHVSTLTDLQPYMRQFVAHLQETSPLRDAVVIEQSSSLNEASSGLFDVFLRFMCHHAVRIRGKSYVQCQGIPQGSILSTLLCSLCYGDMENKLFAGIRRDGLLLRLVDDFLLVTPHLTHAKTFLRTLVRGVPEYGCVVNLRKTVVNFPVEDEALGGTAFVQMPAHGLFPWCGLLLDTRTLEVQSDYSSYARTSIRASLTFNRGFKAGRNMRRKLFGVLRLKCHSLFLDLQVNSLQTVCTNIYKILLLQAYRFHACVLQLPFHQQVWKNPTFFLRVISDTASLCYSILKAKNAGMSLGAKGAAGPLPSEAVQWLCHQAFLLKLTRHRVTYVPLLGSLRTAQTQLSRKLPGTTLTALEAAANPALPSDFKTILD

O=C1c2ccccc2C(=O)c2c1ccc1nccnc21
GI50 (MDA-MB-231): 19.1 µM | LC50 (concentration killing 50% of cells) (MDA-MB-231): > 100 µM | TGI (MDA-MB-231): > 100 µM | GI50 [1]: 14.1 µM | LC50 [1]: > 100 µM | TGI [1]: 91.4 µM | viability at 1 µM [2]: 98% | growth at 10 µM (A549): 47.1% | growth at 10 µM [3]: 76.8% | growth at 10 µM (MDA-MB-468): 75.3% | growth at 10 µM (OVCAR-3 [4]): 71.7% | growth at 10 µM (OVCAR-4): 94.2% | growth at 10 µM (786-0): 28.4% | growth at 10 µM (A498): 98.8% | growth at 10 µM (RXF 393): 105% | growth at 10 µM (TK-10): 127% | growth at 10 µM (M14): 59.8% | growth at 10 µM (Malme-3M): 181% | growth at 10 µM (SK-MEL-28 [5]): 97.5% | growth at 10 µM (SNB-19): 87.3% | GI50 (HL-60(TB)): 0.68 µM | TGI (HL-60(TB)): 11.5 µM | CC50 (HL-60(TB); [15]): 83.7 µM | GI50 (MOLT-4): 3.65 µM | TGI (MOLT-4): > 100 µM | CC50 (MOLT-4; [15]): > 100 µM | GI50 (HOP-92): 22.5 µM | TGI (HOP-92): > 100 µM | CC50 (HOP-92; [15]): > 100 µM | GI50 (NCI-H226): 16.6 µM | TGI (NCI-H226): 95.2 µM | CC50 (NCI-H226; [15]): > 100 µM | GI50 (NCI-H23): 12 µM | TGI (NCI-H23): 70.3 µM | CC50 (NCI-H23; [15]): > 100 µM | GI50 (COLO 205): 3.4 µM | TGI (COLO 205): 28.4 µM | CC50 (COLO 205; [15]): > 100 µM | GI50 (HCC 2998): 1.4 µM | TGI (HCC 2998): 83.5 µM | CC50 (HCC 2998; [15]): > 100 µM | GI50 (HCT-15 [6]): 4.63 µM | TGI (HCT-15 [6]): 84.3 µM | CC50 (HCT-15 [6]; [15]): > 100 µM | GI50 (KM12 [7]): 5.26 µM | TGI (KM12 [7]): 49.5 µM | CC50 (KM12 [7]; [15]): > 100 µM | GI50 (SF-268): 4.98 µM | TGI (SF-268): > 100 µM | CC50 (SF-268; [15]): > 100 µM | GI50 (LOX IMVI): 4.2 µM | TGI (LOX IMVI): 38.9 µM | CC50 (LOX IMVI; [15]): > 100 µM | GI50 (SK-MEL-28 [8]): 21 µM | TGI (SK-MEL-28 [8]): 91.1 µM | CC50 (SK-MEL-28 [8]; [15]): > 100 µM | GI50 (OVCAR-3 [9]): 2.34 µM | TGI (OVCAR-3 [9]): 12.5 µM | CC50 (OVCAR-3 [9]; [15]): > 100 µM | GI50 (OVCAR-8): 5.07 µM | TGI (OVCAR-8): > 100 µM | CC50 (OVCAR-8; [15]): > 100 µM | GI50 (SK-OV-3): 6.95 µM | TGI (SK-OV-3): > 100 µM | CC50 (SK-OV-3; [15]): > 100 µM | GI50 (ACHN): 3.85 µM | TGI (ACHN): > 100 µM | CC50 (ACHN; [15]): > 100 µM | GI50 (UO-31): 3.02 µM | TGI (UO-31): 85.9 µM | CC50 (UO-31; [15]): > 100 µM | TGI (PC-3 [10]): > 100 µM | CC50 (PC-3 [10]; [15]): > 100 µM | growth at 10 µM (HCT-15 [11]): 52.1% | growth at 10 µM (KM12 [12]): 61% | residual activity [13]: 24%

N#Cc1ccc(-c2nc3ccc4c(c3[nH]2)C(=O)c2ccccc2C4=O)cc1
viability at 1 µM [2]: 80% | growth at 10 µM (A549): 106% | growth at 10 µM [3]: 102% | growth at 10 µM (MDA-MB-468): 95% | growth at 10 µM (OVCAR-3 [4]): 111% | growth at 10 µM (OVCAR-4): 101% | growth at 10 µM (CCRF-CEM): 117% | growth at 10 µM (786-0): 124% | growth at 10 µM (A498): 96.2% | growth at 10 µM (RXF 393): 117% | growth at 10 µM (TK-10): 180% | growth at 10 µM (M14): 243% | growth at 10 µM (Malme-3M): 201% | growth at 10 µM (SK-MEL-28 [5]): 115% | growth at 10 µM (PC-3 [14]): 109% | growth at 10 µM (SNB-19): 97.8% | growth at 10 µM (HCT-15 [11]): 101% | growth at 10 µM (KM12 [12]): 98.6% | residual activity [13]: 30%
